Source: ChEMBL document CHEMBL1133668, “Synthesis and antiviral activity of novel anti-VZV 5-substituted uracil nucleosides with a cyclopropane sugar moiety” (J Med Chem, 2000)
≈ marks a conversion by molar mass, not a printed value.

Columns and labels:
HEL [1] = assay: Tested for inhibitory activity against Varicella zoster virus(VZV) by plaque reduction assay using HEL cells; format: functional, cell-based; conditions: Homo sapiens
[2] = Tested for inhibitory activity against Herpes simplex virus type-1(HSV-1), activity is expressed as IC50.; format: functional
Vero = assay: Tested for cytotoxicity in vero cells, activity is expressed as CC50.; format: functional; conditions: Chlorocebus sabaeus
MRC5 [3] = assay: Tested for Antiherpetic activity against HSV-2 from 186 strain in MRC-5 cell lines.; format: functional, cell-based; conditions: Homo sapiens
Outline: (§1)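 Plaque reduction assay in MRC-5 cells, with HSV-1 Tomioka or HSV-2 strain 186 as the challenge virus. […] MRC-5 cells came from a commercial source.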

HEL [4] = assay: Tested for Antiherpetic activity against VZV from clinical isolates of HEL cell lines.(average of 11 isolates); format: functional, cell-based; conditions: Homo sapiens
MRC5 [5] = assay: Tested for Antiherpetic activity against VZV from clinical isolates of MRC-5 cell lines.(average of six isolates); format: functional, cell-based; conditions: Homo sapiens
MRC5 [6] = assay: Tested for Antiherpetic activity against HSV-1 from Tomioka strain in MRC-5 cell lines.; format: functional, cell-based; conditions: Homo sapiens; outline: as §1
HEL [7] = assay: Tested for Antiherpetic activity against VZV from Kawaguchi strain in HEL cell lines.; format: functional, cell-based; conditions: Homo sapiens

Row | SMILES | IC50 (HEL [1]) [µg/mL] | IC50 [2] [µg/mL] | CC50 (Vero) [µg/mL] | IC50 (MRC5 [3]) [µg/mL] | IC50 (HEL [4]) [µg/mL] | IC50 (MRC5 [5]) [µg/mL] | IC50 (MRC5 [6]) [µg/mL] | IC50 (HEL [7]) [µg/mL]
1 | O=c1[nH]c(=O)n(CC2(CO)CC2CO)cc1/C=C/I (configuration not stated) | 0.054 (≈ 0.143 µM) | 24.6 (≈ 65.1 µM) | 330 (≈ 873 µM) |  |  |  |  | 
2 | O=c1[nH]c(=O)n(CC2(CO)CC2CO)cc1/C=C/Br (configuration not stated) | 0.027 (≈ 0.0815 µM) | 14.5 (≈ 43.8 µM) | > 500 | > 100 | 0.097 (≈ 0.293 µM) | 0.035 (≈ 0.106 µM) | 0.77 (≈ 2.33 µM) | 0.027 (≈ 0.0815 µM)
3 | O=c1[nH]c(=O)n(CC2(CO)CC2CO)cc1I (configuration not stated) | 9.3 (≈ 26.4 µM) | 90 (≈ 256 µM) | > 500 |  |  |  |  | 
4 | Nc1nc2c(ncn2COCCO)c(=O)[nH]1 [ACYCLOVIR] |  | 0.81 (≈ 3.6 µM) | 820 (≈ 3640 µM) | 0.25 (≈ 1.11 µM) |  |  | 0.29 (≈ 1.29 µM) | 
5 | O=c1[nH]c(=O)n([C@@H]2O[C@H](CO)[C@@H](O)[C@H]2O)cc1/C=C/Br |  |  |  |  |  | 0.00031 (≈ 0.000888 µM) | 0.14 (≈ 0.401 µM) | 
6 | O=c1[nH]c(=O)n(CC2(CO)CC2CO)cc1Br (configuration not stated) | 97 (≈ 318 µM) | 215 (≈ 705 µM) | > 500 |  |  |  |  | 
7 | O=c1[nH]c(=O)n(CC2(CO)CC2CO)cc1/C=C/Cl (configuration not stated) | 0.07 (≈ 0.244 µM) | 4.3 (≈ 15 µM) | > 500 |  |  |  |  | 
8 | O=c1ccn(CC2(CO)CC2CO)c(=O)[nH]1 (configuration not stated) | > 100 | > 500 | > 500 |  |  |  |  | 
9 | Nc1nc(O)c2ncn(CCC(CO)CO)c2n1 [PENCICLOVIR] |  |  |  | 1.2 (≈ 4.74 µM) | 10 (≈ 39.5 µM) |  | 0.54 (≈ 2.13 µM) | 5.6 (≈ 22.1 µM)
10 | Nc1nc(O)c2ncn(C[C@]3(CO)C[C@H]3CO)c2n1 | 0.67 (≈ 2.53 µM) | 0.02 (≈ 0.0754 µM) | 240 (≈ 905 µM) | 0.12 (≈ 0.452 µM) |  | 0.21 (≈ 0.792 µM) | 0.0093 (≈ 0.0351 µM) | 0.67 (≈ 2.53 µM)
11 | C#Cc1cn(CC2(CO)CC2CO)c(=O)[nH]c1=O (configuration not stated) | > 100 | 310 (≈ 1240 µM) | > 500 |  |  |  |  | 
12 | O=c1[nH]c(=O)n(CC2(CO)CC2CO)cc1Cl (configuration not stated) | > 100 | 295 (≈ 1130 µM) | > 500 |  |  |  |  | 
13 | Cc1cn(CC2(CO)CC2CO)c(=O)[nH]c1=O (configuration not stated) | > 100 | > 500 | > 500 |  |  |  |  | 
14 | O=c1[nH]c(=O)n(CC2(CO)CC2CO)cc1F (configuration not stated) | > 100 | > 500 | > 500 |  |  |  |  | 
